ChEMBL document CHEMBL4004822, “Thienopyrimidinone Based Sirtuin-2 (SIRT2)-Selective Inhibitors Bind in the Ligand Induced Selectivity Pocket” (J Med Chem, 2017)
The source made the active and inactive calls. The calls are words filed in the database; no cut-off is given here.

Tests used:
[1] = molecular target: T1, NAD-dependent protein deacetylase sirtuin-1 (Homo sapiens, UniProt Q96EB6); assay: (§1) Inhibition of recombinant human N-terminal His-tagged SIRT1 (1 to 747 end residues) expressed in Escherichia coli using p53 derived (379 to 382 residues) fluorogenic peptide substrate RHKK(Ac)-AMC preincubated for 10 mins followed by substrate addition in presence of NAD+ by fluorescence assay
T1 sequence (Q96EB6 whole entry): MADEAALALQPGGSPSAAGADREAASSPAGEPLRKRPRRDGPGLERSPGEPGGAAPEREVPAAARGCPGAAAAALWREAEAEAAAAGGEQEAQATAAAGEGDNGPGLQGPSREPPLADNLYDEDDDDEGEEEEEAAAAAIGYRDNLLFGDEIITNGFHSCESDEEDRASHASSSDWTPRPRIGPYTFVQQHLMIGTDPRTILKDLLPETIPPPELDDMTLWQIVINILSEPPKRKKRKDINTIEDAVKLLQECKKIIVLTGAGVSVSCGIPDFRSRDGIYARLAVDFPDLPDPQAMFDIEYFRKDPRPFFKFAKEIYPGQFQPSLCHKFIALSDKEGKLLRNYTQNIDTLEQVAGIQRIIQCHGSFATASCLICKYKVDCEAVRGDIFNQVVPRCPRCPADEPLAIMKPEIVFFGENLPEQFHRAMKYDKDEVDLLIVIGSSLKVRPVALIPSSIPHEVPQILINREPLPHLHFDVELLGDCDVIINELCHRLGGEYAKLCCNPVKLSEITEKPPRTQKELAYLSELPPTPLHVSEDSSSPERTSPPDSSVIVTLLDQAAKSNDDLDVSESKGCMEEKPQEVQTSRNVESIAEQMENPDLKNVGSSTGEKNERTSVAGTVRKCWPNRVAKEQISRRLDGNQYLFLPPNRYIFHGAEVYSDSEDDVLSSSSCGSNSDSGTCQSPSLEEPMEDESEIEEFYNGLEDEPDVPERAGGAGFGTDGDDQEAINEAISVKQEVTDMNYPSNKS
How it was run: (§2)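 Two-step fluorogenic assay with p53 379–382 RHKK(Ac)-AMC. Compound (from 10 mM DMSO stock) preincubated ~10 min with human SIRT before substrate addition. Developer then releases fluorophore, read at ex 360/em 460 nm.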

[2] = molecular target: T2, NAD-dependent protein deacetylase sirtuin-2 (Homo sapiens) (UniProt Q8IXJ6); assay: as §1, with “C-terminal” for “N-terminal”, “SIRT2 (50” for “SIRT1 (1”, “389” for “747”, “coli at 10 uM” for “coli”, “assay relative to control” for “assay”; how it was run: as §2
T2 sequence (whole entry): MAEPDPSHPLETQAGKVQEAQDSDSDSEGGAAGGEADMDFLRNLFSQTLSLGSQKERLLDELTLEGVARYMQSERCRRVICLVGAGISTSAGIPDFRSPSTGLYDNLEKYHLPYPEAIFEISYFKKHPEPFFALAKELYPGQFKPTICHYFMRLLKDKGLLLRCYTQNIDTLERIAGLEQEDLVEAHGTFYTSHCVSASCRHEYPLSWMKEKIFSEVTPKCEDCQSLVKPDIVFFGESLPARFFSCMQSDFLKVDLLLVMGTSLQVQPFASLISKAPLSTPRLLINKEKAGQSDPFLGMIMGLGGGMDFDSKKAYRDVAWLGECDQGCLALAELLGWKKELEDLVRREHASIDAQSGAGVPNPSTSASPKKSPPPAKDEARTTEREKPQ

[3] = molecular target: T3, NAD-dependent protein deacetylase sirtuin-2 (Homo sapiens, UniProt Q8IXJ6); assay: Inhibition of recombinant human C-terminal His-tagged SIRT2 (50 to 389 end residues) expressed in Escherichia coli using p53 derived (379 to 382 residues) fluorogenic peptide substrate RHKK(Ac)-AMC preincubated for 10 mins followed by substrate addition in presence of NAD+ by fluorescence assay; how it was run: as §2
T3 sequence (Q8IXJ6 whole entry): T2 sequence (whole entry)

Homo sapiens [4] = species on record: Homo sapiens; assay: Selectivity ratio of IC50 for recombinant human N-terminal GST-tagged SIRT3 (101 to 399 residues) expressed in Escherichia coli to IC50 for recombinant human C-terminal His-tagged SIRT2 (50 to 389 end residues) expressed in Escherichia coli
Homo sapiens [5] = species on record: Homo sapiens; assay: Selectivity ratio of IC50 for recombinant human N-terminal His-tagged SIRT1 (1 to 747 end residues) expressed in Escherichia coli to IC50 for recombinant human C-terminal His-tagged SIRT2 (50 to 389 end residues) expressed in Escherichia coli
[6] = molecular target: T4, NAD-dependent protein deacetylase sirtuin-3, mitochondrial (Homo sapiens, UniProt Q9NTG7); assay: Inhibition of recombinant human N-terminal GST-tagged SIRT3 (101 to 399 residues) expressed in Escherichia coli using p53 derived (379 to 382 residues) fluorogenic peptide substrate RHKK(Ac)-AMC) preincubated for 10 mins followed by substrate addition in presence of NAD+ by fluorescence assay
T4 sequence (Q9NTG7 whole entry): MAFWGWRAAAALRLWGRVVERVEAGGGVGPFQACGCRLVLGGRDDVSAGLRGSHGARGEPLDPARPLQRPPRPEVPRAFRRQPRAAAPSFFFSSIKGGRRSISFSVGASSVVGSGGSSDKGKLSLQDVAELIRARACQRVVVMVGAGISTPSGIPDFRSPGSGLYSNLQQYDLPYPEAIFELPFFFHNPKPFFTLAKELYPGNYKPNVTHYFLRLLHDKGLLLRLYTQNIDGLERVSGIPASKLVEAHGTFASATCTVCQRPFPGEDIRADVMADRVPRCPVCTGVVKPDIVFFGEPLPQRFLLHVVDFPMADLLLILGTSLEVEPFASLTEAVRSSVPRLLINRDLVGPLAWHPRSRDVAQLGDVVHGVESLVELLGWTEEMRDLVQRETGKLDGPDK

[7] = molecular target: T2, NAD-dependent protein deacetylase sirtuin-2 (Homo sapiens); assay: Inhibition of SIRT2 in human MCF7 cells assessed as increase in alpha-tubulin K40 acetylation level at 1 to 50 uM after 24 hrs in presence of TSA by Western blot analysis; assay type: cell-based
How it was run: (§3)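 MCF-7 cells (ATCC, authenticated) kept in DMEM with 10% FCS, penicillin/streptomycin and 2 mM glutamine at 37 °C under 10% CO2. Treated 24 h with compound at 0, 1, 10, 20, 30 or 50 μM plus 50 nM TSA to block non-sirtuin HDACs. NP40 lysates (20 μg protein, BCA-quantified) run on SDS-PAGE and Western blotted for acetyl-K40 α-tubulin, total α-tubulin and β-actin; ECL detection.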

[8] = molecular target: T2, NAD-dependent protein deacetylase sirtuin-2 (Homo sapiens); assay: Inhibition of SIRT2 in human MCF7 cells assessed as increase in alpha-tubulin K40 acetylation level at 10 to 50 uM after 24 hrs in presence of TSA by Western blot analysis; assay type: cell-based; how it was run: as §3
[9] = molecular target: T2, NAD-dependent protein deacetylase sirtuin-2 (Homo sapiens); assay: Inhibition of SIRT2 in human MCF7 cells assessed as increase in alpha-tubulin K40 acetylation level after 24 hrs in presence of TSA by Western blot analysis; assay type: cell-based; how it was run: as §3

Compound	inhibition [2]	IC50 [3]	further results
O=c1c2c3c(sc2ncn1Cc1ccccc1)CC(NCC1CCCO1)CC3 (centres undefined)	22%	–	inhibition [7]: inactive
O=c1c2c3c(sc2ncn1Cc1cccc(-c2ccccc2)c1)CC(NCCN1CCCC1)CC3 (centres undefined)	77%	3.78 µM	–
COc1ccccc1CNC1CCc2c(sc3ncn(Cc4ccc5ccccc5c4)c(=O)c23)C1 (centres undefined)	75%	4.22 µM	–
O=c1c2c3c(sc2ncn1Cc1ccc2ccccc2c1)CC(NCC1CCCCC1)CC3 (centres undefined)	87%	5.53 µM	–
O=c1c2c3c(sc2ncn1Cc1ccc2ccccc2c1)CC(NCc1cncnc1)CC3 (centres undefined)	88%	5.3 µM	–
COc1ccccc1CNC1CCc2c(sc3ncn(Cc4cccc5cccnc45)c(=O)c23)C1 (centres undefined)	85%	5.61 µM	–
COc1ccccc1Cn1cnc2sc3c(c2c1=O)CCC(NCc1ccccc1)C3 (centres undefined)	75%	10.4 µM	–
O=c1c2c3c(sc2ncn1Cc1cccc2ccccc12)CC(NCC1CCCO1)CC3 (centres undefined)	67%	12.5 µM	–
O=c1c2c3c(sc2ncn1Cc1cccc2ccccc12)CC(NCc1ccccn1)CC3 (centres undefined)	81%	7.68 µM	–
COc1ccc2ccccc2c1Cn1cnc2sc3c(c2c1=O)CCC(NCCc1cccnc1)C3 (centres undefined)	66%	10.3 µM	–
COc1ccc2ccccc2c1Cn1cnc2sc3c(c2c1=O)CCC(NCc1cccc(F)c1)C3 (centres undefined)	73%	4.07 µM	–
COc1ccc(Cn2cnc3sc4c(c3c2=O)CCC(NC2CCOCC2)C4)c2ccccc12 (centres undefined)	81%	5.06 µM	–
O=c1c2c3c(sc2ncn1Cc1cccc(-c2ccccc2)c1)CC(NCCC1CCCCC1)CC3 (centres undefined)	90%	3.74 µM	–
COc1ccc2ccccc2c1Cn1cnc2sc3c(c2c1=O)CCC(NCc1c(C)nn(C)c1C)C3 (centres undefined)	94%	5.11 µM	–
COc1ccc(CNC2CCc3c(sc4ncn(Cc5ccc6ccccc6c5)c(=O)c34)C2)cn1 (centres undefined)	76%	10.2 µM	–

More lines, main results first:

inhibition [2]	IC50 [3]	Compound	further results
96%	0.65 µM	COc1ccc(CNC2CCc3c(sc4ncn(Cc5c(OC)ccc6ccccc56)c(=O)c34)C2)cc1 (centres undefined)	IC50 [1]: 119 µM
94%	0.73 µM	COc1ccc(Cn2cnc3sc4c(c3c2=O)CCC(NC2CCCC2)C4)c2ccccc12 (centres undefined)	IC50 [1]: 13.8 µM
97%	0.39 µM	N#Cc1ccc(CNC2CCc3c(sc4ncn(Cc5cccc6cccnc56)c(=O)c34)C2)cc1 (centres undefined)	IC50 [1]: 42.1 µM; Ratio IC50 (Homo sapiens [4]): > 256; Ratio IC50 (Homo sapiens [5]): 108; IC50 [6]: > 100 µM
90%	1.9 µM	COc1ccc2ccccc2c1Cn1cnc2sc3c(c2c1=O)CCC(NCC1CCCO1)C3 (centres undefined)	–
96%	0.58 µM	COc1ccc(Cn2cnc3sc4c(c3c2=O)CCC(NCc2c(C)noc2C)C4)c2ccccc12 (centres undefined)	IC50 [1]: 129 µM; Ratio IC50 (Homo sapiens [4]): 31; inhibition [8]: Active; inhibition [9]: Dose-dependent effect; Ratio IC50 (Homo sapiens [5]): 222; IC50 [6]: 18 µM
95%	1.2 µM	COc1ccc2ccccc2c1Cn1cnc2sc3c(c2c1=O)CCC(NCc1ccncc1)C3 (centres undefined)	–
94%	1.72 µM	O=c1c2c3c(sc2ncn1Cc1cccc2cccnc12)CC(NCc1cccc(F)c1)CC3 (centres undefined)	–
94%	2.93 µM	COc1ccc2ccccc2c1Cn1cnc2sc(CCNCc3ccncc3)c(C)c2c1=O	–
77%	3.14 µM	O=c1c2c3c(sc2ncn1Cc1cccc(-c2ccccc2)c1)CC(NCCN1CCOCC1)CC3 (centres undefined)	–
93%	1.74 µM	O=c1c2c3c(sc2ncn1Cc1cccc(-c2ccccc2)c1)CC(NC1CCOCC1)CC3 (centres undefined)	–
92%	3.14 µM	O=c1c2c3c(sc2ncn1Cc1ccc2ccccc2c1)CC(NCc1ccncc1)CC3 (centres undefined)	–
93%	2.5 µM	O=c1c2c3c(sc2ncn1Cc1cccc2cccnc12)CC(NCc1ccccc1)CC3 (centres undefined)	–
90%	0.97 µM	O=c1c2c3c(sc2ncn1Cc1cccc2cccnc12)CC(Nc1ccc(F)cc1)CC3 (centres undefined)	–
82%	2.48 µM	COc1ccc(NC2CCc3c(sc4ncn(Cc5cccc6cccnc56)c(=O)c34)C2)cc1 (centres undefined)	–
89%	2.24 µM	COc1ccccc1CNC1CCc2c(sc3ncn(Cc4c(OC)ccc5ccccc45)c(=O)c23)C1 (centres undefined)	–
98%	1.52 µM	O=c1c2c3c(sc2ncn1Cc1cccc(-c2ccccc2)c1)CC(NC1CCCC1)CC3 (centres undefined)	–
94%	2.43 µM	O=c1c2c3c(sc2ncn1Cc1cccc2cccnc12)CC(NCC1CCCCC1)CC3 (centres undefined)	–
91%	2.92 µM	O=c1c2c3c(sc2ncn1Cc1cccc2cccnc12)CC(NCc1cccnc1)CC3 (centres undefined)	–
83%	3.68 µM	O=c1c2c3c(sc2ncn1Cc1cccc2cccnc12)CC(NCc1ccncc1)CC3 (centres undefined)	–
91%	3.09 µM	O=c1c2c3c(sc2ncn1Cc1cccc2cccnc12)CC(NC1CCc2ccccc21)CC3 (centres undefined)	–
83%	3.12 µM	COc1ccc2ccccc2c1Cn1cnc2sc3c(c2c1=O)CCC(NCc1ccccn1)C3 (centres undefined)	–
